target: T1, Alpha-1D adrenergic receptor (Homo sapiens, UniProt P25100); assay: Antagonist activity at adrenergic alpha1D receptor (unknown origin) by firefly and renilla dual glo luciferase assay
T1 sequence (P25100 whole entry): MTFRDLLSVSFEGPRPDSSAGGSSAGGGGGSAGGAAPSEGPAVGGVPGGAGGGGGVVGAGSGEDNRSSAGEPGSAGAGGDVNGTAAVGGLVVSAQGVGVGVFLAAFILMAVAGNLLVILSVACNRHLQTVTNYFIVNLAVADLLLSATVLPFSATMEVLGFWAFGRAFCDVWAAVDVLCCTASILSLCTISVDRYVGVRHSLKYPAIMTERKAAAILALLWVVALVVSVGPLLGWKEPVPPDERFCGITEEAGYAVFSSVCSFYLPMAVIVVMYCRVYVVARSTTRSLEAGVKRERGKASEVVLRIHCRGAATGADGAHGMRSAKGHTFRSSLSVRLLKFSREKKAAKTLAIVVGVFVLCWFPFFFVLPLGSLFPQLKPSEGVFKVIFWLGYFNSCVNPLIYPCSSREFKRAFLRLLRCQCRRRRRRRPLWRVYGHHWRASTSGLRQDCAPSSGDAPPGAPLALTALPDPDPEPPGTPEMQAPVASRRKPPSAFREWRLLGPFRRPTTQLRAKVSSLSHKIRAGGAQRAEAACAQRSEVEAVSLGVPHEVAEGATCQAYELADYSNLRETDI
Outline: (§1)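 Firefly and Renilla luciferase activities (RLU) were read by luminometer with the Dual-Glo kit, following the manufacturer's protocol. IC50 values were derived from three independent experiments.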

| IC50 | Structure (SMILES) |
| --- | --- |
| 0.493 µM | O=C1c2ccccc2C(=O)N1Cc1ccc(CCN2CCN(c3ccc(F)cc3F)CC2)cc1 |
| 0.116 µM | O=C1c2ccccc2C(=O)N1Cc1ccc(CCN2CCN(Cc3ccccc3)CC2)cc1 |
| 10.6 µM | O=C1c2ccccc2C(=O)N1Cc1ccc(CCN2CCN(c3ccccc3F)CC2)cc1 |
| 0.0366 µM | O=C1c2ccccc2C(=O)N1Cc1ccc(CCN2CCN(c3ccccc3Cl)CC2)cc1 |
| 0.0101 µM | CS(=O)(=O)c1ccccc1N1CCN(CCc2ccc(CN3C(=O)c4ccccc4C3=O)cc2)CC1 |
| 0.0113 µM | O=C1c2ccccc2C(=O)N1Cc1ccc(CCN2CCN(c3ccccn3)CC2)cc1 |

The next lines start with the compound.

| Structure (SMILES) | IC50 |
| --- | --- |
| O=C1c2ccccc2C(=O)N1Cc1ccc(CCN2CCN(c3ccc(Br)cc3)CC2)cc1 | 7.43 µM |
| O=C1c2ccccc2C(=O)N1Cc1ccc(CCN2CCN(c3ccc(F)cc3)CC2)cc1 | 0.122 µM |
| Cc1ccc(N2CCN(CCc3ccc(CN4C(=O)c5ccccc5C4=O)cc3)CC2)cc1 | 0.344 µM |
| N#Cc1ccc(N2CCN(CCc3ccc(CN4C(=O)c5ccccc5C4=O)cc3)CC2)c(F)c1 | 0.957 µM |
| O=C1c2ccccc2C(=O)N1Cc1ccc(CCN2CCN(c3ccc(C(F)(F)F)cc3)CC2)cc1 | 0.0129 µM |

species on record: Homo sapiens; assay: Selectivity ratio of IC50 for adrenergic alpha1B receptor (unknown origin) to IC50 for adrenergic alpha1A receptor (unknown origin)

| Ratio IC50 | Structure (SMILES) |
| --- | --- |
| 8.8 | O=C1c2ccccc2C(=O)N1Cc1ccc(CCN2CCN(c3ccc(F)cc3F)CC2)cc1 |
| 0.8 | O=C1c2ccccc2C(=O)N1Cc1ccc(CCN2CCN(Cc3ccccc3)CC2)cc1 |
| 19.5 | O=C1c2ccccc2C(=O)N1Cc1ccc(CCN2CCN(c3ccccc3F)CC2)cc1 |
| 51.5 | O=C1c2ccccc2C(=O)N1Cc1ccc(CCN2CCN(c3ccccc3Cl)CC2)cc1 |
| 4.3 | CS(=O)(=O)c1ccccc1N1CCN(CCc2ccc(CN3C(=O)c4ccccc4C3=O)cc2)CC1 |
| 0.3 | O=C1c2ccccc2C(=O)N1Cc1ccc(CCN2CCN(c3ccccn3)CC2)cc1 |

Second part, the compound before the results:

| Structure (SMILES) | Ratio IC50 |
| --- | --- |
| O=C1c2ccccc2C(=O)N1Cc1ccc(CCN2CCN(c3ccc(Br)cc3)CC2)cc1 | 0.3 |
| O=C1c2ccccc2C(=O)N1Cc1ccc(CCN2CCN(c3ccc(F)cc3)CC2)cc1 | 3 |
| Cc1ccc(N2CCN(CCc3ccc(CN4C(=O)c5ccccc5C4=O)cc3)CC2)cc1 | 14.2 |
| N#Cc1ccc(N2CCN(CCc3ccc(CN4C(=O)c5ccccc5C4=O)cc3)CC2)c(F)c1 | 0.3 |
| O=C1c2ccccc2C(=O)N1Cc1ccc(CCN2CCN(c3ccc(C(F)(F)F)cc3)CC2)cc1 | 0.3 |

species on record: Homo sapiens; assay: Selectivity ratio of IC50 for adrenergic alpha1B receptor (unknown origin) to IC50 for adrenergic alpha1D receptor (unknown origin)

| Ratio IC50 | Structure (SMILES) |
| --- | --- |
| 1.6 | O=C1c2ccccc2C(=O)N1Cc1ccc(CCN2CCN(c3ccc(F)cc3F)CC2)cc1 |
| 8.7 | O=C1c2ccccc2C(=O)N1Cc1ccc(CCN2CCN(Cc3ccccc3)CC2)cc1 |
| 0.2 | O=C1c2ccccc2C(=O)N1Cc1ccc(CCN2CCN(c3ccccc3F)CC2)cc1 |
| 21.3 | O=C1c2ccccc2C(=O)N1Cc1ccc(CCN2CCN(c3ccccc3Cl)CC2)cc1 |
| 19.8 | CS(=O)(=O)c1ccccc1N1CCN(CCc2ccc(CN3C(=O)c4ccccc4C3=O)cc2)CC1 |
| 1.1 | O=C1c2ccccc2C(=O)N1Cc1ccc(CCN2CCN(c3ccccn3)CC2)cc1 |

Second part, the compound before the results:

| Structure (SMILES) | Ratio IC50 |
| --- | --- |
| O=C1c2ccccc2C(=O)N1Cc1ccc(CCN2CCN(c3ccc(Br)cc3)CC2)cc1 | 0.1 |
| O=C1c2ccccc2C(=O)N1Cc1ccc(CCN2CCN(c3ccc(F)cc3)CC2)cc1 | 5.6 |
| Cc1ccc(N2CCN(CCc3ccc(CN4C(=O)c5ccccc5C4=O)cc3)CC2)cc1 | 0.08 |
| N#Cc1ccc(N2CCN(CCc3ccc(CN4C(=O)c5ccccc5C4=O)cc3)CC2)c(F)c1 | 0.04 |
| O=C1c2ccccc2C(=O)N1Cc1ccc(CCN2CCN(c3ccc(C(F)(F)F)cc3)CC2)cc1 | 1.5 |

target: T2, Alpha-1A adrenergic receptor (Homo sapiens, UniProt P35348); assay: Antagonist activity at adrenergic alpha1A receptor (unknown origin) by firefly and renilla dual glo luciferase assay; outline: as §1
T2 sequence (P35348 whole entry): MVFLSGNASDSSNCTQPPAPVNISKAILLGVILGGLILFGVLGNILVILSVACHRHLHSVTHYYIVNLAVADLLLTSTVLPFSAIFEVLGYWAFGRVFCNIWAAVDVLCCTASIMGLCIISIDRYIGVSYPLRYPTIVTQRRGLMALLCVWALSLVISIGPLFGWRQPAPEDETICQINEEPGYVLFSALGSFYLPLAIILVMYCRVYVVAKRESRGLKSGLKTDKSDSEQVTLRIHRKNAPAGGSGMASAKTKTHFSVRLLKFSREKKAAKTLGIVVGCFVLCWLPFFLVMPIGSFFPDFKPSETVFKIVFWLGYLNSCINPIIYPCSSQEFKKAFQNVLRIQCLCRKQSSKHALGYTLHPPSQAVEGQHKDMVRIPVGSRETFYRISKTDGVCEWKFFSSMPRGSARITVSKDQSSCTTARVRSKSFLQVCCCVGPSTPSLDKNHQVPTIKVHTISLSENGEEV

| IC50 | Structure (SMILES) |
| --- | --- |
| 0.0899 µM | O=C1c2ccccc2C(=O)N1Cc1ccc(CCN2CCN(c3ccc(F)cc3F)CC2)cc1 |
| 1.2 µM | O=C1c2ccccc2C(=O)N1Cc1ccc(CCN2CCN(Cc3ccccc3)CC2)cc1 |
| 0.096 µM | O=C1c2ccccc2C(=O)N1Cc1ccc(CCN2CCN(c3ccccc3F)CC2)cc1 |
| 0.0152 µM | O=C1c2ccccc2C(=O)N1Cc1ccc(CCN2CCN(c3ccccc3Cl)CC2)cc1 |
| 0.0464 µM | CS(=O)(=O)c1ccccc1N1CCN(CCc2ccc(CN3C(=O)c4ccccc4C3=O)cc2)CC1 |
| 0.0496 µM | O=C1c2ccccc2C(=O)N1Cc1ccc(CCN2CCN(c3ccccn3)CC2)cc1 |

More lines, now with the values behind:

| Structure (SMILES) | IC50 |
| --- | --- |
| O=C1c2ccccc2C(=O)N1Cc1ccc(CCN2CCN(c3ccc(Br)cc3)CC2)cc1 | 3.42 µM |
| O=C1c2ccccc2C(=O)N1Cc1ccc(CCN2CCN(c3ccc(F)cc3)CC2)cc1 | 0.229 µM |
| Cc1ccc(N2CCN(CCc3ccc(CN4C(=O)c5ccccc5C4=O)cc3)CC2)cc1 | 0.00203 µM |
| N#Cc1ccc(N2CCN(CCc3ccc(CN4C(=O)c5ccccc5C4=O)cc3)CC2)c(F)c1 | 0.128 µM |
| O=C1c2ccccc2C(=O)N1Cc1ccc(CCN2CCN(c3ccc(C(F)(F)F)cc3)CC2)cc1 | 0.0662 µM |

target: T3, Alpha-1B adrenergic receptor (Homo sapiens, UniProt P35368); assay: Antagonist activity at adrenergic alpha1B receptor (unknown origin) by firefly and renilla dual glo luciferase assay; outline: as §1
T3 sequence (P35368 whole entry): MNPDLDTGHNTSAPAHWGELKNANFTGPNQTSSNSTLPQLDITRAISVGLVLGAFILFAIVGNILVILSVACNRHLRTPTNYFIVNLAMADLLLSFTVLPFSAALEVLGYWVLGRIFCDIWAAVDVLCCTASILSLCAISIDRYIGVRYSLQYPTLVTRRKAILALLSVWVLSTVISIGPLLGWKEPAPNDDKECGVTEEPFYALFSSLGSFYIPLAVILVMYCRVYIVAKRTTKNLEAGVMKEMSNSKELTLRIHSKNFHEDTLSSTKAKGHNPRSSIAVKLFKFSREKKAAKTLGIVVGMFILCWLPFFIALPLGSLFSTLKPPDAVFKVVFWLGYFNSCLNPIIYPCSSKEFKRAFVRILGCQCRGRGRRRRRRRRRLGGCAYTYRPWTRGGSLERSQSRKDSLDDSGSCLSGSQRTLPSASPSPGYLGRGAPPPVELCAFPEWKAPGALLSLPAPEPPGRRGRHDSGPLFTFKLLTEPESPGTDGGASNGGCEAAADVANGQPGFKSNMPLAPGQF

| IC50 | Structure (SMILES) |
| --- | --- |
| 0.787 µM | O=C1c2ccccc2C(=O)N1Cc1ccc(CCN2CCN(c3ccc(F)cc3F)CC2)cc1 |
| 1.01 µM | O=C1c2ccccc2C(=O)N1Cc1ccc(CCN2CCN(Cc3ccccc3)CC2)cc1 |
| 1.88 µM | O=C1c2ccccc2C(=O)N1Cc1ccc(CCN2CCN(c3ccccc3F)CC2)cc1 |
| 0.781 µM | O=C1c2ccccc2C(=O)N1Cc1ccc(CCN2CCN(c3ccccc3Cl)CC2)cc1 |
| 0.199 µM | CS(=O)(=O)c1ccccc1N1CCN(CCc2ccc(CN3C(=O)c4ccccc4C3=O)cc2)CC1 |
| 0.0126 µM | O=C1c2ccccc2C(=O)N1Cc1ccc(CCN2CCN(c3ccccn3)CC2)cc1 |

The remaining lines, values behind:

| Structure (SMILES) | IC50 |
| --- | --- |
| O=C1c2ccccc2C(=O)N1Cc1ccc(CCN2CCN(c3ccc(Br)cc3)CC2)cc1 | 1 µM |
| O=C1c2ccccc2C(=O)N1Cc1ccc(CCN2CCN(c3ccc(F)cc3)CC2)cc1 | 0.684 µM |
| Cc1ccc(N2CCN(CCc3ccc(CN4C(=O)c5ccccc5C4=O)cc3)CC2)cc1 | 0.0289 µM |
| N#Cc1ccc(N2CCN(CCc3ccc(CN4C(=O)c5ccccc5C4=O)cc3)CC2)c(F)c1 | 0.0348 µM |
| O=C1c2ccccc2C(=O)N1Cc1ccc(CCN2CCN(c3ccc(C(F)(F)F)cc3)CC2)cc1 | 0.0197 µM |

Reference: ChEMBL document CHEMBL3739328, “Synthesis, structure-activity relationship and biological evaluation of novel arylpiperzines as α1A/1D-AR subselective antagonists for BPH” (Bioorg Med Chem, 2015)
